# Assay outcomes from PubChem.
# TAAR1 antag – antagonists of human TAAR1. inhibition, % at 3 µM. Q96RJ0. actives 1.5% (n = 360,000). CHO RD-HGA16 TAAR1, Fluo-8 calcium fluorescence, antagonist. AID 624466;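 active = inhibition above a per-plate cutoff, the mean inhibition of test compounds on that plate plus 3 SD, cut at about 49% in these data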;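 note: 0% = DMSO plus EC80 beta-PEA response and 100% = DMSO alone without agonist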
# Target sequence (Q96RJ0 whole entry, looked up): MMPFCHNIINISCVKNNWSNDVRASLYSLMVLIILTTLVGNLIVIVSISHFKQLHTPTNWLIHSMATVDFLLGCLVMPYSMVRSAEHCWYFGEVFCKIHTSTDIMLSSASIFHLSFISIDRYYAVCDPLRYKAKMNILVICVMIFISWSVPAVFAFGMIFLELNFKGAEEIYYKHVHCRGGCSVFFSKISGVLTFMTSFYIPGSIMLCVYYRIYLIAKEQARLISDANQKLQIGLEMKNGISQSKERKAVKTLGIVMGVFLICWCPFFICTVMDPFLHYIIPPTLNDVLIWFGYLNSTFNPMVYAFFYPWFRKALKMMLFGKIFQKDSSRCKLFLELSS
#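 System: RD-HGA16 CHO cells with stable hTAAR1 and Gα16 | Probe or stimulus: EC80 β-phenethylamine stimulus | Dosing: 3 µM, single point | Times: Dye loading 75 min at 37 °C, then 30 min room temperature | Measured by: Fluo-8 calcium-sensitive fluorescence | Read-out basis: % inhibition of agonist calcium response | Replicates: n of 1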
# M1 PAM – potentiates human M1 receptor response to acetylcholine; CHO-K1 hM1, Fluo-8 calcium fluorescence, ACh EC20; 0% = ACh EC20, 100% = maximal ACh; P11229; actives 0.088% (n = 360,000); activation, % at 3 µM; in the data active = activation above about 19%, passing the limit was not always enough
# TAAR1 ag – human TAAR1 agonism | actives 0.99% (n = 360,000) | activation, % at 3 µM | AID 624467 | Q96RJ0 | CHO RD-HGA16 TAAR1, Fluo-8 calcium fluorescence; vehicle wells 0%, saturating PEA agonist 100%;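 active = activation above the mean activation of all test compounds in the run plus 3 SD, cut at about 38% in these data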
#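 System: CHO-derived RD-HGA16 cells with stable Gα16 and human TAAR1. Times: 17-24 h plating, Fluo-8 75 min 37 °C, 30 min RT. Measured by: calcium-sensitive Fluo-8 signal, excitation 470-495, emission 515-575 nm. Read-out basis: % activation relative to PEA EC100 response. Control set: DMSO and PEA EC100. Repeats: no replicates (n 1).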
# CHRM1 antagonist – antagonists of human M1 muscarinic receptor. P11229. CHO-K1 hM1, Fluo-8 calcium fluorescence, ACh EC80 antagonist. inhibition, % at 3 µM. actives 1.3% (n = 360,000). AID 588852;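 active = percent inhibition above its own plate's cutoff, namely the mean of that plate's compound wells plus 3 SD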;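 note: peak over basal fluorescence ratio during 140 s after agonist addition; 0% = ACh EC80 plus DMSO and 100% = DMSO alone without agonist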
# M1 ag – agonists of human M1 muscarinic receptor; CHO-K1 hM1, Fluo-8 calcium fluorescence, agonist mode; 0% DMSO, 100% acetylcholine EC100; P11229; actives 0.33% (n = 360,000); activation, % at 3 µM;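 active = activation above the run's mean compound activation plus 3 SD, cut at about 16% in these data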;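 note: peak over basal fluorescence ratio within a 140 s kinetic read after compound addition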
# An asterisk follows results filed as active; x = no result given. Hits are enriched below; roughly 3.4% of the tested compounds scored in any of these assays.
SMILES,TAAR1 antag,M1 PAM,TAAR1 ag,CHRM1 antagonist,M1 ag
COC(=O)C1CCN(Cc2ccc(OCCCN3CCN(c4ccc([N+](=O)[O-])cc4)CC3)cc2)CC1,-13.9,-24.6,3.0,47.9*,-5.3
CCCCN(CCCC)c1cn[nH]c(=O)c1Cl,-9.5,-20.8,3.7,26.9*,-7.2
COC(=O)c1ccccc1S(=O)(=O)N1CCC(C(=O)OCC(=O)NCC(F)(F)F)CC1,-21.2,9.0,1.2,-14.8,-4.0
CC(Sc1nc2ccccc2c(=O)n1CCc1ccc(S(N)(=O)=O)cc1)C(=O)NC(N)=O (stereo unspecified),47.1,-1.3,4.8,1.4,-3.2
Cc1c(N2C(=O)/C(=C/c3ccccc3)SC2=S)c(=O)n(-c2ccccc2)n1C,-20.5,-22.1,6.4,12.7,-5.4
CC1Sc2ccc(S(=O)(=O)CCC(=O)N3CCN(c4cccc(Cl)c4)CC3)cc2NC1=O (stereo unspecified),50.3*,-16.3,10.1,45.7*,2.7
C[C@@H]1CN([C@H](C)CO)C(=O)c2ccccc2-c2ccccc2CO[C@@H]1CN(C)C(=O)Nc1ccccc1,1.9,x,0.3,x,x
Cn1c(N2CCN(C(c3ccccc3)c3ccccc3)CC2)nc2ccccc21,49.8*,-20.1,1.1,32.3*,-7.0
O=C(c1[nH]c(C(F)(F)F)nc1-c1ccccc1)N1CCN(c2c(Cl)cncc2Cl)CC1,38.5,-7.7,29.6,-1.6,17.1*
O=C(CN1C(=O)c2cccc3cccc1c23)N1CCc2ccccc2C1,2.3,1.0,12.8,-23.9,-4.1
COc1cccc(Nc2nc(C(N)CCc3ccccc3)cs2)n1 (stereo unspecified),22.4,3.9,45.0*,0.7,9.6
O=C(Nc1cccc(C(F)(F)F)c1)Oc1ccc(Cl)c2cccnc12,15.1,-16.1,17.8,42.2*,-1.3
C=CCC[C@H](Cc1ccc(F)cc1)C(=O)OC[C@H](Cc1c[nH]c2ccccc12)NC(=O)[C@@H](CC=C)CC(=O)N[C@H](CO)Cc1ccccc1,56.7*,-3.1,13.8,5.3,-4.7
COC(=O)[C@]12C[C@H](CC(=O)NCC3CCCCC3)C(=O)N(Cc3ccc4c(c3)OCO4)C1=C[C@H](COCc1ccccc1)O[C@@H]2C,-28.5,x,-0.6,x,x
CCOC(=O)C1CCN(C(=S)Nc2ccccc2)CC1,-15.7,0.9,4.9,2.0,7.5
COC(=O)c1cccc2c([N+](=O)[O-])c(NC(C)=O)cc(C(=O)OC)c12,-2.3,x,-0.2,x,x
O=C(N/N=C/c1ccc(OC(=O)c2cccc(Br)c2)cc1)c1cccnc1,12.1,8.2,1.1,5.9,0.6
c1ccc(C(c2nnnn2C2CCCC2)N2CCCCCC2)nc1 (stereo unspecified),-0.1,-27.3,-4.7,33.8*,-12.8
O=C1C(=O)N(CCS(=O)(=O)c2ccccc2)c2ccc(Cl)cc21,-11.7,3.3,4.2,3.1,17.2*
O=C(COC(=O)[C@@H]1CC(O)CN1S(=O)(=O)c1ccccc1[N+](=O)[O-])c1ccccc1 (stereo partly specified),1.8,2.4,10.4,-4.4,-1.5
Cc1cnc(CNc2nc3cc(-c4ccccc4C)sc3c(=O)n2C)cn1,-39.6,-2.4,1.3,-9.3,-6.8
CC(C)(C)OC(=O)NCc1ccc(NC(=O)c2nc[nH]c2C(=O)N[C@@H](Cc2ccccc2)C(=O)OC(C)(C)C)cc1,42.1,-4.1,22.7,12.9,0.9
OC(Cc1ccccc1)c1ncc(-c2ccc3ccccc3c2)[nH]1 (stereo unspecified),x,0.9,x,-5.5,-1.1
COc1cc(C(=O)NC(=S)Nc2nccs2)cc(OC)c1OC,7.8,0.6,5.3,-2.4,-6.3
CS(=O)(=O)c1ccc(-c2cccc(NC(=O)COc3ccc(Cl)cc3)c2)nn1,20.0,9.9,11.2,-8.9,-0.2
SMILES,TAAR1 antag,M1 PAM,TAAR1 ag,CHRM1 antagonist,M1 ag
CC(C)Oc1ccc(Cn2c(-c3ccco3)n[nH]c2=S)cc1,-7.9,-21.7,7.1,29.3*,-3.9
COc1ccc(-c2ccc3c(n2)CCCN3S(=O)(=O)c2c(C)noc2C)cc1,-7.3,x,0.3,x,x
CCOc1ccc(C(C(=O)NCC2CCCO2)N(C(=O)c2snc(C(N)=O)c2N)c2ccc(F)cc2)cc1 (stereo unspecified),49.2*,-3.1,27.9,4.6,-1.4
Cc1ccc(C(C)(C)C)c(OCCN2CCCC2)c1,0.7,-24.2,3.9,66.8*,-9.7
COc1ccc(Nc2cc(C)nc(NCc3ccccc3)n2)cc1,-6.0,0.3,35.3,14.0,3.3
CC(C)N(CCNC(=O)c1ccc(CS(=O)(=O)c2c(Cl)cccc2Cl)o1)Cc1ccccc1,-2.0,-21.7,1.7,44.9*,-5.6
O=C(COC(=O)c1cccs1)NCC1CCCO1 (stereo unspecified),-7.3,-3.0,0.7,13.6,-2.4
COc1cccc(C(=O)C2CCCN(Cc3ccc(OC)c(Cn4cncn4)c3)C2)c1 (stereo unspecified),-6.7,-22.3,2.0,37.3*,-7.6
O=C(Nc1nnc(SCc2ccc(F)cc2)s1)C1CC(=O)N(c2ccc3c(c2)OCCO3)C1 (stereo unspecified),-4.1,-3.4,37.9*,6.3,-7.8
COc1cc2c(NCCCCCCO[N+](=O)[O-])ncnc2c(OC)c1OC,-14.6,x,2.1,x,x
O=[N+]([O-])c1ccc(NN=Cc2cccc(O)c2)nc1,24.4,0.1,36.8,-5.7,4.1
CCc1ccc2c(c1)C(=O)C(=O)N2CCS(=O)(=O)c1ccccc1,-23.1,2.7,8.0,-5.0,-2.7
Cc1cc(NC(=O)CCc2c[nH]c3ccccc23)ccc1Nc1cccnc1,26.1,x,7.3,x,x
Nc1nc(CN2CCC(Cc3ccccc3)CC2)nc(Nc2ccccc2)n1,8.0,-15.2,6.5,31.4*,-4.7
CC1Cc2cc(/C=C3/SC(=S)NC3=O)ccc2O1 (stereo unspecified),-7.8,0.7,-3.6,-6.8,-2.4
Cc1ccccc1OCC(=O)Nc1ccc(N2CCN(C)CC2)c(Cl)c1,6.7,-31.9,39.1*,45.3*,-12.9
Cc1cc(C)nc(/N=C(\N)N(Cc2ccccc2)Cc2ccccc2)n1,4.7,-32.9,9.7,99.6*,-14.1
Cc1ccc(S(=O)(=O)N2CCN(C(=O)COC(=O)c3ccc(O)cc3)CC2)c(C)c1,-5.1,-12.2,2.2,30.3*,0.1
O=C(N[C@H](CO)c1ccccc1)[C@H]1O[C@@H](n2ccc(=O)[nH]c2=O)[C@H](O)[C@@H]1O,12.2,5.5,1.5,-6.4,-4.4
COC(=O)[C@]12C[C@H](CC(=O)NCc3cccs3)C(=O)N(Cc3ccccc3)C1=C[C@H](C1CCCC1)O[C@@H]2C,-16.2,x,-1.3,x,x
CC(C)(C)NS(=O)(=O)c1ccc(CCC(=O)Nc2cc(Cl)ccc2Oc2ccccc2)cc1,28.2,-12.3,3.8,13.7,-3.8
CN(Cc1ccccc1O)CC1CCCN(CCc2ccc(Cl)cc2)C1 (stereo unspecified),-2.0,-29.4,2.4,80.0*,-9.2
CCCn1ncc(CN2CCC(CO)(Cc3ccc(OC)cc3)CC2)c1C,11.1,-31.6,-0.2,42.3*,-13.8
COC(=O)C[C@H]1CC[C@@H]2[C@H](COC[C@H](O)CN2S(=O)(=O)c2ccccc2OC)O1,-12.9,x,0.1,x,x
O=[N+]([O-])c1ccc(NN=C2CC3CCC2C3)c([N+](=O)[O-])c1 (stereo unspecified),0.6,-22.5,-0.1,38.6*,-5.9
